An excerpt weighted towards active compounds, which were near 0.89% of everything screened.
Arrestin-AP2 inh: human beta-arrestin and AP2 interaction inhibition | hit rate 0.31% among 340,000 | FITC-arrestin peptide / GST-AP2 beads, flow cytometry; AP2 beta2 appendage carries R879A mutation | inhibition, % at 10 µM;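 active means inhibition above a set limit, near 3 SD of compounds lacking own fluorescence, cut at about 54% in these data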
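System: GST-AP2 R879A glutathione beads; medium: PBS, Tween 20 0.05%, BSA 0.1%; reagent: fluorescein-tagged arrestin peptide at 50 nM final; schedule: pre-incubation 12 min, peptide binding 1 h, room temperature; detection: flow cytometry, FL1 (488/535 nm); read-out: inhibition as reduced fluorescein signal on beads, percent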
hiPSC survival: hiPSC single-cell survival enhancement; ATPlite luminescence; 100% = ROCK inhibitor wells, 0% = DMSO; survival enhancement, % at 20 µM; hit rate 0.044% among 360,000; in the data active means survival enhancement above about 18%;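 further: cells exposed to compounds for 16 hours before the ATP read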
ABCB6 inh 2: blocks the human ABCB6 transporter; Q9NP58; K562-ABCB6 porphyrin accumulation, flow cytometry, 1 h; active compounds read low; fluorescence ratio to DMSO, % at 10 µM; hit rate 0.19% among 360,000;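 active means fluorescence ratio to DMSO below 75%, the collection mean minus 3 SD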;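 further: signal is porphyrin accumulated inside mitochondria; lower ratio means ABCB6 inhibition with less porphyrin fluorescence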
PG9 binder: binds the HIV-1 gp120 antibody PG9. TR-FRET gp120-PG9 antibody binding. inhibition, % at 6.7 µM. hit rate 0.43% among 360,000. AID 624416; in the data active means inhibition above about 8.5%
Arr-AP2 CP1: blocks beta-arrestin peptide binding to human AP2. shares compounds with Arrestin-AP2 inh. GST-AP2 beads, FITC arrestin peptide binding, flow cytometry; GST-fused beta2-adaptin appendage, R879A mutant. inhibition, % at 10 µM. hit rate 2% among 1,300. AID 504908;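 active means inhibition above a set limit, roughly 3 SD of non-fluorescent compound noise, cut at about 38% in these data; inactive means inhibition at or below that limit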;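 further: loss of bead fluorescence from 50 nM FITC arrestin peptide bound to appendage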
Target sequence (P63010 whole entry, looked up, the tested form may be a part, one chain of several): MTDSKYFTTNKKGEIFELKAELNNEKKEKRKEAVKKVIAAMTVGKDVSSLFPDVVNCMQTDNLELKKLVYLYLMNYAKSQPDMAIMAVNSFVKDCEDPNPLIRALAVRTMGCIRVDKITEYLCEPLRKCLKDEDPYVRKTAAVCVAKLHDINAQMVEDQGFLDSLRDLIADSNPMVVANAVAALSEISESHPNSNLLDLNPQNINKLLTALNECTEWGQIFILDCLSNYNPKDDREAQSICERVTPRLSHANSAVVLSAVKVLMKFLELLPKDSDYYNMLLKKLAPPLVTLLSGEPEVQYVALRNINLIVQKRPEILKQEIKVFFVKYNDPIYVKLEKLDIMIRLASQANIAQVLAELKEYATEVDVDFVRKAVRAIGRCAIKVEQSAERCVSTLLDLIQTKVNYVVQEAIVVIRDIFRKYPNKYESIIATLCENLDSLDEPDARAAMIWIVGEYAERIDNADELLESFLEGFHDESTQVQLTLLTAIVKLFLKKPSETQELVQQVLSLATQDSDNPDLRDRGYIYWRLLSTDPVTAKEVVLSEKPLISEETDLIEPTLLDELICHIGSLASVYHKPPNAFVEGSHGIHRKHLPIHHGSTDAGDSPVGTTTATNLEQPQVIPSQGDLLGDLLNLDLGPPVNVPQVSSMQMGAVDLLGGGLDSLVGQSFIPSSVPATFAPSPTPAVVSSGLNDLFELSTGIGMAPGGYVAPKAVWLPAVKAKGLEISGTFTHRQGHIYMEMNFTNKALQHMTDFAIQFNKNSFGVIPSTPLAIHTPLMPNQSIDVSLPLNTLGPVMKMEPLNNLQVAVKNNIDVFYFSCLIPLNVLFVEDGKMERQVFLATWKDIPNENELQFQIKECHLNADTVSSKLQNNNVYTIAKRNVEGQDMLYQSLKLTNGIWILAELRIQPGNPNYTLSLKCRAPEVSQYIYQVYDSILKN
GST GSH counter: disrupts GST binding to glutathione beads, arrestin-AP2 artifact; hit rate 2% among 1,300; shares compounds with Arrestin-AP2 inh; inhibition, % at 10 µM; GST-fluorescein binding to GSH beads, fluorescence, counter-screen;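 active means inhibition above 50%, about 3 SD of the inhibition seen with non-fluorescent compounds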;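 further: fluorescein maleimide labelled GST captured on 4 micron glutathione beads; higher means more loss of bead fluorescence from quenching or blocked binding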
Each line names hits and unclear results; the compound was inactive in the other large screens (follow-up assays come after a bar, where shown).

COc1ccc(-c2cc(-c3ccccc3)nc3ncnn23)cc1	none
N#Cc1ccc(-c2nc3ccc(Br)cn3c2Cc2cccc(F)c2)cc1	none (no result: Arrestin-AP2 inh)
C[C@H]1CN(S(=O)(=O)C(C)(C)C)[C@@H](CCO)/C1=C\c1ccccc1	none (no result: Arrestin-AP2 inh, hiPSC survival, ABCB6 inh 2)
COc1ccc(OCC(=O)Nc2cc3oc4ccccc4c3cc2OC)cc1	none (no result: PG9 binder) | Arr-AP2 CP1 inactive | GST GSH counter inactive
COc1cc2c(cc1NC(=O)Nc1ccc(C)cc1)oc1ccccc12	none | Arr-AP2 CP1 inactive | GST GSH counter inactive
O=C(c1ccc2ncsc2c1)N1CCN(c2ccc(O)cc2)CC1	Arrestin-AP2 inh 65 | Arr-AP2 CP1 inactive | GST GSH counter inactive
Cc1cc(NS(=O)(=O)c2ccccc2)c([N+](=O)[O-])cc1C	Arrestin-AP2 inh 62 | Arr-AP2 CP1 inactive | GST GSH counter inactive
COc1cc2c(cc1OC)C(=O)CCS2	Arrestin-AP2 inh 75 | Arr-AP2 CP1 inactive | GST GSH counter inactive
COc1ccc(-c2cccc3c4c([nH]c23)[C@@H]2C[C@H]3[C@@H](C(=O)N2CC4)[C@H](C)ON3C)cc1	none (no result: Arrestin-AP2 inh, hiPSC survival, ABCB6 inh 2)
CC1(C(=O)NS(=O)(=O)c2ccc(C#N)cc2)CCN1C(=O)Cc1ccsc1 (stereo not given)	none (no result: Arrestin-AP2 inh)
COc1ccc(N2CCN(C(=O)c3ccc(S(=O)(=O)NCc4ccco4)cc3)CC2)cc1	none | Arr-AP2 CP1 inactive | GST GSH counter inactive
O=[N+]([O-])c1ccc(O)c(/C=N/NC(=S)Nc2ccc(Cl)cc2Cl)c1	none
CC(=O)C1=C(C)N(Cc2ccc(Br)cc2)C(=S)NC1c1cccc(F)c1 (stereo not given)	none (no result: Arrestin-AP2 inh, hiPSC survival, ABCB6 inh 2)
CCc1c(-c2ccc(Br)cc2)ncn1CCc1ccccc1OC	none (no result: Arrestin-AP2 inh, hiPSC survival, ABCB6 inh 2)
Cc1occc1C(=O)N/N=C/C1=C(N2CCOCC2)C(=C\c2ccc(Cl)cc2Cl)/CC1	Arrestin-AP2 inh 98 | Arr-AP2 CP1 inactive | GST GSH counter inactive
COc1ccc(NC(=O)Nc2cc3oc4ccccc4c3cc2OC)cc1	none | Arr-AP2 CP1 inactive | GST GSH counter inactive
CC(=O)N/N=C\c1cccc(OC/C=C/c2ccccc2)c1	Arrestin-AP2 inh 58 | Arr-AP2 CP1 inactive | GST GSH counter inactive
NC(=O)c1ncn([C@@H]2O[C@H](C(=O)N[C@H](Cc3c[nH]c4ccccc34)C(=O)N3CCN(CC(=O)N4CCCC4)CC3)[C@@H](O)[C@H]2O)n1	none (no result: Arrestin-AP2 inh, hiPSC survival, ABCB6 inh 2)
CCOC(=O)C1=C(COC(=O)CCOc2ccc(OC)cc2)NC(=O)NC1C (stereo not given)	none | Arr-AP2 CP1 inactive | GST GSH counter inactive
COC(c1ccccc1)c1nnc(CCC(=O)N2CCN(C3CCCC3)CC2)o1 (stereo not given)	Arrestin-AP2 inh 69 | Arr-AP2 CP1 inactive | GST GSH counter inactive
Cc1ccnc(NC(=O)c2cccc(S(=O)(=O)N3CCCC3)c2)c1	Arrestin-AP2 inh 60 | Arr-AP2 CP1 inactive | GST GSH counter inactive
CC1Cc2ccccc2N1S(=O)(=O)c1cccc(C(=O)NC2CC2)c1 (stereo not given)	Arrestin-AP2 inh 88.5 | Arr-AP2 CP1 inactive | GST GSH counter inactive
CCOCCCNS(=O)(=O)c1ccc(NC(=O)c2ccc(OC)c([N+](=O)[O-])c2)cc1	Arrestin-AP2 inh 56 | Arr-AP2 CP1 inactive | GST GSH counter inactive
CCCCOC(=O)CCN1C(=O)/C(=C2\SC(=S)N(CCC(=O)OCCCC)C2=O)SC1=S	none
C#CCN1C(=O)[C@]2(OC[C@@H]3Cc4ccccc4[C@@H]3C=C2C)c2ccccc21	none (no result: Arrestin-AP2 inh, hiPSC survival, ABCB6 inh 2)
COc1cc(C#N)c(N=C(SCC#N)N2CCOCC2)cc1OC	Arrestin-AP2 inh 59 | Arr-AP2 CP1 inactive | GST GSH counter inactive
CCOC(=O)C1(Cc2cccc(Cl)c2)CCCN(C(=O)c2cn[nH]c2)C1 (stereo not given)	Arrestin-AP2 inh 67 | Arr-AP2 CP1 inactive | GST GSH counter inactive
CN(C)c1ccc(N=c2sc3ccccc3n2C)cc1	Arrestin-AP2 inh 62.9 | Arr-AP2 CP1 inactive | GST GSH counter inactive
O=C(Cc1c[nH]c2ccccc12)Nc1ccc(Nc2cccnc2)c(-c2cc(F)cc(F)c2)c1	none (no result: Arrestin-AP2 inh, hiPSC survival, ABCB6 inh 2)
Cc1ccc(NC(=O)N2CCCCCC2)cc1C	Arrestin-AP2 inh 63 | Arr-AP2 CP1 inactive | GST GSH counter inactive
COc1ccc(OC)c(NC(=O)c2ccc(CN(c3cc(Cl)ccc3C)S(=O)(=O)c3ccccc3)cc2)c1	Arrestin-AP2 inh 82.1 | Arr-AP2 CP1 inactive | GST GSH counter inactive
O=C(O)C(Cc1ccccc1)NS(=O)(=O)c1ccc(Cl)cc1 (stereo not given)	none
COC(=O)[C@]12C[C@H](CC(=O)NCCCCc3ccccc3)C(=O)N(CCC3=CCCCC3)C1=C[C@H](COCc1ccccc1)O[C@@H]2C	none (no result: Arrestin-AP2 inh, hiPSC survival, ABCB6 inh 2)
Cc1cc(C)cc(OCC(=O)Nc2ccc3c(c2)C(=O)c2ccccc2C3=O)c1	Arrestin-AP2 inh 97 | Arr-AP2 CP1 inactive | GST GSH counter inactive
COCCN1Cc2cc(C(=O)OC)c3c(c2C1=O)c1ccccc1n3S(=O)(=O)c1ccc(OC)cc1	none (no result: Arrestin-AP2 inh, hiPSC survival, ABCB6 inh 2)
CCOc1ccc(/C=N/NC(=O)C(=O)NCc2ccco2)cc1	Arrestin-AP2 inh 102 | Arr-AP2 CP1 inactive | GST GSH counter inactive
COc1ccc2c(c1)c1ncn(CCN3CCCC3)c(=O)c1n2C	none
CC(CC(=O)N(CCC1=CCCCC1)c1c(N)n(Cc2ccccc2)c(=O)[nH]c1=O)c1ccccc1 (stereo not given)	Arrestin-AP2 inh 68 | Arr-AP2 CP1 inactive | GST GSH counter inactive
COc1ccc(CC(=O)N(C)Cc2ccc(Cl)cc2)cc1S(=O)(=O)N1CCOCC1	Arrestin-AP2 inh 64 | Arr-AP2 CP1 inactive | GST GSH counter inactive
CC(C)=CC(=O)NCC1CCN(C(=O)C(=O)c2cc3ccccc3o2)CC1	none (no result: Arrestin-AP2 inh, hiPSC survival, ABCB6 inh 2)
O=S1(=O)N[C@@H](Cc2ccccc2)COc2cccc(NCCCN3CCOCC3)c21	none (no result: Arrestin-AP2 inh, hiPSC survival, ABCB6 inh 2)
O=S1(=O)N[C@@H](Cc2ccccc2)COc2cccc(N3CCCC3)c21	none (no result: Arrestin-AP2 inh, hiPSC survival, ABCB6 inh 2)
CCOC(=O)C1(Cc2cccc(Cl)c2)CCCN(C(=O)CCNC(C)=O)C1 (stereo not given)	none
COCCn1c(SCC(=O)Nc2ccc(S(=O)(=O)N(C)C)cc2)nc2ccccc21	Arrestin-AP2 inh 57 | Arr-AP2 CP1 inactive | GST GSH counter inactive
O=C(c1cc2cc(F)ccc2[nH]1)N1CCc2ccccc21	none
N#Cc1ccccc1OCC(=O)OCC(=O)NCc1ccc2c(c1)OCO2	Arrestin-AP2 inh 55 | Arr-AP2 CP1 inactive | GST GSH counter inactive
c1ccc(Cc2cnc(N3CCN(Cc4cccc(-c5ccsc5)n4)CC3)nc2)cc1	none (no result: Arrestin-AP2 inh, hiPSC survival, ABCB6 inh 2)
CC(=O)c1ccc(-n2ccc(=O)cc2)cc1	Arrestin-AP2 inh 60 | Arr-AP2 CP1 inactive | GST GSH counter inactive
O=C(N[C@H](C(=O)N1CCC[C@H]1C(=O)NCc1ccccc1)c1ccccc1)C1CCCC1	none (no result: Arrestin-AP2 inh, hiPSC survival, ABCB6 inh 2)
CCOC(=O)c1cnn(-c2ccc(C(C)C)cc2)c1NC(=O)C1CCC1	Arrestin-AP2 inh 99 | Arr-AP2 CP1 inactive | GST GSH counter inactive
COC(=O)c1ccc2nc(C3CCCCC3)c(Cc3ccccc3OC)n2c1	none (no result: Arrestin-AP2 inh, hiPSC survival, ABCB6 inh 2)
CCOC(=O)N1CCN(C(=O)CCSCCc2ccncc2)CC1	Arrestin-AP2 inh 56.8 | Arr-AP2 CP1 inactive | GST GSH counter inactive
CCOC(=O)C1CCN(c2cc3c(cc2NC(=O)c2cc(OC)ccc2Br)n(C)c(=O)n3C)CC1	none | Arr-AP2 CP1 inactive | GST GSH counter inactive
COc1ccccc1NS(=O)(=O)c1cccc(NC(=O)C2CC(=O)N(Cc3ccccc3)C2)c1 (stereo not given)	Arrestin-AP2 inh 60.2 | Arr-AP2 CP1 inactive | GST GSH counter inactive

High-throughput results as filed in PubChem BioAssay.
